Results reported in ChEMBL document CHEMBL1799931, “Synthesis, evaluation and metabolic studies of radiotracers containing a 4-(4-[18F]-fluorobenzyl)piperidin-1-yl moiety for the PET imaging of NR2B NMDA receptors” (Eur J Med Chem, 2011).

Columns and labels:
[1] = molecular target: T1, Glutamate NMDA receptor; GRIN1/GRIN2B (Homo sapiens, UniProt Q05586+Q13224); test: Antagonist activity against NR1a/NR2B receptor transfected in human HEK293 cells assessed as inhibition of NMDA-induced Ca2+ influx; type: functional, cell-based
[2] = molecular target: Glutamate NMDA receptor; GRIN1/GRIN2A (Homo sapiens) (UniProt Q05586+Q12879); test: Antagonist activity against NR1a/NR2A receptor transfected in human HEK293 cells assessed as inhibition of NMDA-induced Ca2+ influx at 10 uM; type: functional, cell-based
How it was run: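 HEK293 cells co-transfected 1:1 with NR1-1a plus NR2A-GFP or NR2B-GFP, D-APV (100 µM) after transfection, used at 24 h. Cells loaded with Fura-2/AM 45 min at 37 °C, then held in HBBSS with glycine, pH 7.45, at room temperature under perfusion. NMDA 100 µM for 30 s; ligands applied 60 s before and during.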

Muscle tissue [3] = test: Biodistribution in Sprague-Dawley rat muscle at 3.2 to 18.6 MBq, iv after 120 mins by micro PET analysis; type: ADME, organism-based; conditions: in vivo, 2 h
How it was run: (§1)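 Male Sprague-Dawley rats (235-310 g) under isoflurane got 18F radiotracer (3.2-18.6 MBq) by tail-vein catheter, n = 3. Dynamic microPET scan for 120 min, then ex vivo tissue counting at 120 min post-injection. Values are %ID/g ± SEM.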

[4] = Biodistribution in Sprague-Dawley rat fat at 3.2 to 18.6 MBq, iv after 120 mins by micro PET analysis; type: ADME, organism-based, Adipose tissue; conditions: in vivo, 2 h; how it was run: as §1
Brain [5] = test: Biodistribution in Sprague-Dawley rat brain at 3.2 to 18.6 MBq, iv after 120 mins by micro PET analysis; type: ADME, organism-based; conditions: in vivo, 2 h; how it was run: as §1
Bone [6] = test: Biodistribution in Sprague-Dawley rat bone at 3.2 to 18.6 MBq, iv after 120 mins by micro PET analysis; type: ADME, organism-based, Bone element; conditions: in vivo, 2 h; how it was run: as §1
Rattus norvegicus [7] = test: Biodistribution in Sprague-Dawley rat cartilage at 3.2 to 18.6 MBq, iv after 120 mins by micro PET analysis; type: ADME, organism-based, Cartilage tissue; conditions: in vivo, 2 h; how it was run: as §1
Thymus [8] = test: Biodistribution in Sprague-Dawley rat thymus at 3.2 to 18.6 MBq, iv after 120 mins by micro PET analysis; type: ADME, organism-based; conditions: in vivo, 2 h; how it was run: as §1
[9] = Metabolic stability in Sprague-Dawley rat plasma assessed as half life by radio thin layer chromatography analysis; type: ADME, cell-free
How it was run: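 Anesthetized male Sprague-Dawley rats (235-330 g) given radiotracer (3.2-15.1 MBq). Femoral arterial blood was sampled over 90 min and plasma gamma-counted. Plasma was diluted with acetonitrile, centrifuged and run on silica radio-TLC with cold reference, giving parent and radiometabolite fractions.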

Lung [10] = test: Biodistribution in Sprague-Dawley rat lung at 3.2 to 18.6 MBq, iv after 120 mins by micro PET analysis; type: ADME, organism-based; conditions: in vivo, 2 h; how it was run: as §1
Heart [11] = test: Biodistribution in Sprague-Dawley rat heart at 3.2 to 18.6 MBq, iv after 120 mins by micro PET analysis; type: ADME, organism-based; conditions: in vivo, 2 h; how it was run: as §1
Pancreas [12] = test: Biodistribution in Sprague-Dawley rat pancreas at 3.2 to 18.6 MBq, iv after 120 mins by micro PET analysis; type: ADME, organism-based; conditions: in vivo, 2 h; how it was run: as §1
Liver [13] = test: Biodistribution in Sprague-Dawley rat liver at 3.2 to 18.6 MBq, iv after 120 mins by micro PET analysis; type: ADME, organism-based; conditions: in vivo, 2 h; how it was run: as §1
Spleen [14] = test: Biodistribution in Sprague-Dawley rat spleen at 3.2 to 18.6 MBq, iv after 120 mins by micro PET analysis; type: ADME, organism-based; conditions: in vivo, 2 h; how it was run: as §1
Kidney [15] = test: Biodistribution in Sprague-Dawley rat kidney at 3.2 to 18.6 MBq, iv after 120 mins by micro PET analysis; type: ADME, organism-based; conditions: in vivo, 2 h; how it was run: as §1
[16] = Biodistribution in Sprague-Dawley rat urine at 3.2 to 18.6 MBq, iv after 120 mins by micro PET analysis; type: ADME, organism-based; conditions: in vivo, 2 h; how it was run: as §1
Rattus norvegicus [17] = test: Biodistribution in Sprague-Dawley rat bladder at 3.2 to 18.6 MBq, iv after 120 mins by micro PET analysis; type: ADME, organism-based, Urinary bladder; conditions: in vivo, 2 h; how it was run: as §1
Intestine [18] = test: Biodistribution in Sprague-Dawley rat intestine at 3.2 to 18.6 MBq, iv after 120 mins by micro PET analysis; type: ADME, organism-based; conditions: in vivo, 2 h; how it was run: as §1
Hippocampus = test: Biodistribution in Sprague-Dawley rat hippocampus at 3.2 to 18.6 MBq, iv after 120 mins by micro PET analysis; conditions: in vivo, 2 h
Cerebellum = test: Biodistribution in Sprague-Dawley rat cerebellum at 3.2 to 18.6 MBq, iv after 120 mins by micro PET analysis; conditions: in vivo, 2 h
Mus musculus = test: Analgesic activity in po dosed mouse assessed as licking behavior measured after 20 to 25 mins by formalin test; type: functional, organism-based; conditions: Mus musculus, po; read-out: ED50
[19] = molecular target: T1, Glutamate NMDA receptor; GRIN1/GRIN2B; test: Displacement of [3H]-Ro-256981 from recombinant NR1/NR2B receptor; type: protein-complex assay
Thymus [20] = test: Biodistribution in Sprague-Dawley rat thymus at 3.2 to 18.6 MBq, iv after 90 mins by micro PET analysis; type: ADME, organism-based; conditions: in vivo, 1.5 h
How it was run: (§2)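 Male Sprague-Dawley rats (235-310 g) under isoflurane got 18F radiotracer (3.2-18.6 MBq) by tail-vein catheter, n = 2. Dynamic microPET scan for 90 min, then ex vivo tissue counting at 90 min post-injection. Values are %ID/g ± SEM.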

Lung [21] = test: Biodistribution in Sprague-Dawley rat lung at 3.2 to 18.6 MBq, iv after 90 mins by micro PET analysis; type: ADME, organism-based; conditions: in vivo, 1.5 h; how it was run: as §2
Heart [22] = test: Biodistribution in Sprague-Dawley rat heart at 3.2 to 18.6 MBq, iv after 90 mins by micro PET analysis; type: ADME, organism-based; conditions: in vivo, 1.5 h; how it was run: as §2
Pancreas [23] = test: Biodistribution in Sprague-Dawley rat pancreas at 3.2 to 18.6 MBq, iv after 90 mins by micro PET analysis; type: ADME, organism-based; conditions: in vivo, 1.5 h; how it was run: as §2
Liver [24] = test: Biodistribution in Sprague-Dawley rat liver at 3.2 to 18.6 MBq, iv after 90 mins by micro PET analysis; type: ADME, organism-based; conditions: in vivo, 1.5 h; how it was run: as §2
Spleen [25] = test: Biodistribution in Sprague-Dawley rat spleen at 3.2 to 18.6 MBq, iv after 90 mins by micro PET analysis; type: ADME, organism-based; conditions: in vivo, 1.5 h; how it was run: as §2
Kidney [26] = test: Biodistribution in Sprague-Dawley rat kidney at 3.2 to 18.6 MBq, iv after 90 mins by micro PET analysis; type: ADME, organism-based; conditions: in vivo, 1.5 h; how it was run: as §2
[27] = Biodistribution in Sprague-Dawley rat urine at 3.2 to 18.6 MBq, iv after 90 mins by micro PET analysis; type: ADME, organism-based; conditions: in vivo, 1.5 h; how it was run: as §2
Rattus norvegicus [28] = test: Biodistribution in Sprague-Dawley rat bladder at 3.2 to 18.6 MBq, iv after 90 mins by micro PET analysis; type: ADME, organism-based, Urinary bladder; conditions: in vivo, 1.5 h; how it was run: as §2
Intestine [29] = test: Biodistribution in Sprague-Dawley rat intestine at 3.2 to 18.6 MBq, iv after 90 mins by micro PET analysis; type: ADME, organism-based; conditions: in vivo, 1.5 h; how it was run: as §2
Muscle tissue [30] = test: Biodistribution in Sprague-Dawley rat muscle at 3.2 to 18.6 MBq, iv after 90 mins by micro PET analysis; type: ADME, organism-based; conditions: in vivo, 1.5 h; how it was run: as §2
[31] = Biodistribution in Sprague-Dawley rat fat at 3.2 to 18.6 MBq, iv after 90 mins by micro PET analysis; type: ADME, organism-based, Adipose tissue; conditions: in vivo, 1.5 h; how it was run: as §2
Brain [32] = test: Biodistribution in Sprague-Dawley rat brain at 3.2 to 18.6 MBq, iv after 90 mins by micro PET analysis; type: ADME, organism-based; conditions: in vivo, 1.5 h; how it was run: as §2
Bone [33] = test: Biodistribution in Sprague-Dawley rat bone at 3.2 to 18.6 MBq, iv after 90 mins by micro PET analysis; type: ADME, organism-based, Bone element; conditions: in vivo, 1.5 h; how it was run: as §2
Rattus norvegicus [34] = test: Biodistribution in Sprague-Dawley rat cartilage at 3.2 to 18.6 MBq, iv after 90 mins by micro PET analysis; type: ADME, organism-based, Cartilage tissue; conditions: in vivo, 1.5 h; how it was run: as §2
[35] = Inhibition of alpha-adrenergic receptor
[36] = molecular target: Voltage-gated inwardly rectifying potassium channel KCNH2 (Homo sapiens, UniProt Q12809); test: Inhibition of human ERG potassium channel
Plasma = test: Metabolic stability of the compound in rat plasma after 30 mins; type: ADME, cell-free; conditions: 0.5 h
How it was run: (§3)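 Rat plasma or liver homogenate (0.450 mL) spiked with ligand at 5-200 mg/L. Samples were deproteinized with acetonitrile immediately or after 30 min at 37 °C, then analysed by HPLC in triplicate injections.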

Liver [37] = test: Metabolic stability of the compound in rat liver homogenate after 30 mins; type: ADME, tissue-based; conditions: tissue homogenate, 0.5 h; how it was run: as §3
Rattus norvegicus [38] = test: Analgesic activity against carrageenan-induced mechanical hyperalgesia in iv dosed rat; type: functional
[39] = Half life in rat plasma; type: ADME, cell-free

T1 sequence (Q13224 whole entry, other chains not shown): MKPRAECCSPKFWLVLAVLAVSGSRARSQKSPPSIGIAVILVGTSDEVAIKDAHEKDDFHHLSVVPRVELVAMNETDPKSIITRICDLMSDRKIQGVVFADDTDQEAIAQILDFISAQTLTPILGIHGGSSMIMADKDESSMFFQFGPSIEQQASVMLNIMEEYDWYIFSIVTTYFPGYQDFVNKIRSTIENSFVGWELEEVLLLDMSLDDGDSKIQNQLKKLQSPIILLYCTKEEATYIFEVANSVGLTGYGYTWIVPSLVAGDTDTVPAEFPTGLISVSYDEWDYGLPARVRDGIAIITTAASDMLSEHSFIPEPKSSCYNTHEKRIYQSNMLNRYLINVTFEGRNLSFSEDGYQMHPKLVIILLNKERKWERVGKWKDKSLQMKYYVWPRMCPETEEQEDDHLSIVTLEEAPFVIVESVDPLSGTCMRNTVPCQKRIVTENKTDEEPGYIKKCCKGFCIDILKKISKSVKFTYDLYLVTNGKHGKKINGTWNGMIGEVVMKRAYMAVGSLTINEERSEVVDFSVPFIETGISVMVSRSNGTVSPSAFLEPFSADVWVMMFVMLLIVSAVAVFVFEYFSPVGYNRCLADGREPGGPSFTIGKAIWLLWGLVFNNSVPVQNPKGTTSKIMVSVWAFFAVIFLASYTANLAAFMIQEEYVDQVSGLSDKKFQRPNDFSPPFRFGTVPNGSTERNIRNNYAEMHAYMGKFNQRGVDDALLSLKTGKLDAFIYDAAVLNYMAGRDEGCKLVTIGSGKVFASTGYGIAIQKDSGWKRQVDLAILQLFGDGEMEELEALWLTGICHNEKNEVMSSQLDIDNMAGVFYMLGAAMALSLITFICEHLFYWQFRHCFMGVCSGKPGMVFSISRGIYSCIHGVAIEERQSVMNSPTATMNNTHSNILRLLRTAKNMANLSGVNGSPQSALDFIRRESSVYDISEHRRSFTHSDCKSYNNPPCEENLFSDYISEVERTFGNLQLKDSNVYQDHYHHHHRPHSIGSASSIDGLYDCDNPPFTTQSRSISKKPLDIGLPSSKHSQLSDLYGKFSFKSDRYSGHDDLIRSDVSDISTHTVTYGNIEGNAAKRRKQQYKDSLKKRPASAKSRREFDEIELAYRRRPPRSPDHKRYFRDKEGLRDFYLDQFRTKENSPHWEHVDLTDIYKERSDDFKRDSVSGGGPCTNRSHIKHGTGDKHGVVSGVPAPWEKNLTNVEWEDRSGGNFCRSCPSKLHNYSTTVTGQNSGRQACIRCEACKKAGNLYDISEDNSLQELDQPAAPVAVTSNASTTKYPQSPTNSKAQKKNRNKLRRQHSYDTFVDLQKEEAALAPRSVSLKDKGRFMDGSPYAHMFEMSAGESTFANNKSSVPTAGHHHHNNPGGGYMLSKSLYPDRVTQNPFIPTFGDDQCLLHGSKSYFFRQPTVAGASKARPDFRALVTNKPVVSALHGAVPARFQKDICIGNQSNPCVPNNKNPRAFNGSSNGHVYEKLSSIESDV
Chain of Voltage-gated inwardly rectifying potassium channel KCNH2 (Q12809 whole entry): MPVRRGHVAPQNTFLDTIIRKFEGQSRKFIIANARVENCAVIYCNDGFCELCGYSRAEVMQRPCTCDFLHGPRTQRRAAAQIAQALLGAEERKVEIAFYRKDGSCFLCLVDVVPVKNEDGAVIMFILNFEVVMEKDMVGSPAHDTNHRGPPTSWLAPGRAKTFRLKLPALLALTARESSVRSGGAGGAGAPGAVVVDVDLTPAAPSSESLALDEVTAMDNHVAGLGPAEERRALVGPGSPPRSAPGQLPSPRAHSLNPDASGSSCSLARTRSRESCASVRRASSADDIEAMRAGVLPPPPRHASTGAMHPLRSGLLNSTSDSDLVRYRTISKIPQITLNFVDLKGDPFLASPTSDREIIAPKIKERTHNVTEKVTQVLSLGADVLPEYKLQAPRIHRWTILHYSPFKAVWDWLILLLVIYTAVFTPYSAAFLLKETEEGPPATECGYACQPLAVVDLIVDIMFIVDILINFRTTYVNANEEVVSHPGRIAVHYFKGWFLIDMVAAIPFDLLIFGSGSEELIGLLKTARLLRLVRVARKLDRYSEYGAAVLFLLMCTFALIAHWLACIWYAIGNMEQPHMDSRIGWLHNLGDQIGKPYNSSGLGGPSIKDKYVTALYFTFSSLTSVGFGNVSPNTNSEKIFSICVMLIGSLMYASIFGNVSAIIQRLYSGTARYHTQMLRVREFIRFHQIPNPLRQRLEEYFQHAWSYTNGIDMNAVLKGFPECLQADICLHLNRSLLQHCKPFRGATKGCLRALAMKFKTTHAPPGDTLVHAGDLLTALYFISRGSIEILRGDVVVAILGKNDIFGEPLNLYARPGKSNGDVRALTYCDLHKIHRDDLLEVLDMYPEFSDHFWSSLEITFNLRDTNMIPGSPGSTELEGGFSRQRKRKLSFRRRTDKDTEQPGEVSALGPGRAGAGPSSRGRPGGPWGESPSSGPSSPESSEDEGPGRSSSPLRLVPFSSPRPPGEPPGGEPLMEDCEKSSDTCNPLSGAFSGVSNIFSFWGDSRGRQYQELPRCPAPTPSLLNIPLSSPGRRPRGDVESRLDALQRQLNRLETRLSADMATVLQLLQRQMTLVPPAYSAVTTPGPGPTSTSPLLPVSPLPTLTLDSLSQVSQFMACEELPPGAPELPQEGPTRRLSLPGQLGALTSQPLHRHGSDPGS

O=C1Cc2cc(NC(=O)C(=O)N3CCC(Cc4ccc(F)cc4)CC3)ccc2N1
IC50 [1]: 830 nM
inhibition [2]: 14.5%

CC(C(O)c1ccc(O)cc1)N1CCC(Cc2ccccc2)CC1 (configuration not stated)
inhibition [2]: 22.3%

O=C(Nc1ccc2[nH]c(=O)oc2c1)C(=O)N1CCC(Cc2ccc([18F])cc2)CC1
Drug uptake (Muscle tissue [3]): 0.069 % ID/g
Drug uptake [4]: 0.056 % ID/g
Drug uptake (Brain [5]): 0.054 % ID/g
Drug uptake (Bone [6]): 0.397 % ID/g
Drug uptake (Rattus norvegicus [7]): 0.776 % ID/g
Drug uptake (Thymus [8]): 0.057 % ID/g
half-life [9]: 50 min
Drug uptake (Lung [10]): 0.132 % ID/g
Drug uptake (Heart [11]): 0.076 % ID/g
Drug uptake (Pancreas [12]): 0.08 % ID/g
Drug uptake (Liver [13]): 1.365 % ID/g
Drug uptake (Spleen [14]): 0.169 % ID/g
Drug uptake (Kidney [15]): 0.377 % ID/g
Drug uptake [16]: 3.237 % ID/g
Drug uptake (Rattus norvegicus [17]): 0.175 % ID/g
Drug uptake (Intestine [18]): 0.107 % ID/g
Drug uptake (Hippocampus): 0.064 % ID/g
Drug uptake (Cerebellum): 0.046 % ID/g

O=C(Nc1ccc2[nH]c(O)nc2c1)C(=O)N1CCC(Cc2ccc(F)cc2)CC1
ED50 (Mus musculus): 0.5 mg/kg
IC50 [19]: 5 nM

O=C(Nc1ccc2nc(O)oc2c1)C(=O)N1CCC(Cc2ccc(F)cc2)CC1 [RADIPRODIL]
ED50 (Mus musculus): 7.7 mg/kg
inhibition [2]: 10.1%

[18F]c1ccc(CC2CCNCC2)cc1
Drug uptake (Thymus [20]): 0.187 % ID/g
Drug uptake (Lung [21]): 0.507 % ID/g
Drug uptake (Heart [22]): 0.135 % ID/g
Drug uptake (Pancreas [23]): 0.285 % ID/g
Drug uptake (Liver [24]): 2.307 % ID/g
Drug uptake (Spleen [25]): 0.322 % ID/g
Drug uptake (Kidney [26]): 1.206 % ID/g
Drug uptake [27]: 10.125 % ID/g
Drug uptake (Rattus norvegicus [28]): 0.542 % ID/g
Drug uptake (Intestine [29]): 0.902 % ID/g
Drug uptake (Muscle tissue [30]): 0.145 % ID/g
Drug uptake [31]: 0.052 % ID/g
Drug uptake (Brain [32]): 0.395 % ID/g
Drug uptake (Bone [33]): 0.75 % ID/g
Drug uptake (Rattus norvegicus [34]): 2.312 % ID/g
half-life [9]: 10 min

O=C(Nc1ccc2nc(O)oc2c1)C(=O)N1CCC(Cc2ccccc2)CC1
ED50 (Mus musculus): 0.5 mg/kg
IC50 [19]: 4 nM

Oc1ccc2[nH]c(CN3CCC(Cc4ccc(F)cc4)CC3)nc2c1
IC50 [35]: 620 nM
IP [36]: 500 nM
IC50 [1]: 47.3 nM
inhibition [2]: 10.5%
Stability (Plasma): Stable
Stability (Liver [37]): Stable

Oc1ccc2nc(CN3CCC(Cc4ccccc4)CC3)[nH]c2c1
ED50 (Rattus norvegicus [38]): 3.3 mg/kg
half-life [39]: > 480 min
IC50 [1]: 209 nM
